In article PMC2744899 (Journal of the American Chemical Society, 2009):
Values joined by “and” are separate entries in the source; they are usually repeats but may differ in a detail not shown here. Equal entries are not always repeated.

Columns and labels:
[1] = system: scFv K7 displayed on the yeast cell-surface; assay: Fluorescence titration of dye into yeast surface-displayed K7; conditions: read-out: Kd Yeast-Displayed K7, 10^7 yeast cells, 1:1 binding model
[2] = Thermal bleaching by singlet oxygen from sodium molybdate and H2O2; type: physicochemical; conditions: for loss of absorbance (bleaching): free dye 1 μM
Outline: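 Singlet oxygen was generated thermally from 50 mM Na2MoO4 plus 9.8 mM H2O2 (final) at pH 9.0, with ionic strength matched to standard wash buffer. Reactions used 1 µM dye, free (in H2O or D2O, followed by absorbance) or with 1 µM K7. Spectra were taken before molybdate addition, then every 10 min for 40 min.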

[3] = Photobleaching of DIR/K7 by Xe lamp irradiation and fluoromodule regeneration; type: physicochemical
[4] = Photobleaching by direct irradiation; type: physicochemical; conditions: compare Figures 3 and 10, per photons absorbed per dye molecule

For CN1/C(=C/C=C/c2cc[n+](CCCS(=O)(=O)[O-])c3ccccc23)C(C)(C)c2ccccc21 [DIR, dimethylindole red], the Kd [1] was 13.9 ± 3.2 nM, the “bleaching in the presence of K7” value ([2]; [Dye] = [K7] = 1 μM, pH 9, 40 min) was 20% and the “loss of absorbance (bleaching)” value ([2]; no K7, 90% D2O, pH 9, 40 min) was 74%. The “loss of absorbance (bleaching)” value ([2]; no K7, H2O, pH 9, after 40 min reaction) was 42%, the “loss of DIR fluorescence after irradiation” value ([3]; 1:1 DIR/K7 at 250 nM, λ > 455 nm, 15 min, H2O) was 55 (±7) % and 55% and the “fluorescence restored after addition of another equivalent of DIR” value ([3]; after 15 min irradiation, one equivalent (250 nM) fresh DIR added) was 89 % of the original value.
For CN1C(=Cc2cc[n+](C)c3ccccc23)Sc2ccccc21 [TO, thiazole orange], the “photobleaching efficiency relative to DIR and α-CN-DIR” value [4] was greater than 100 fold.
